Entries after “also recorded” stand apart in the source; their conditions may differ.
B1: PNA: Peanut agglutinin, digoxigenin labeled (protein, UniProt P02872 24-273, looked up)
Galactose-binding lectin: AETVSFNFNSFSEGNPAINFQGDVTVLSNGNIQLTNLNKVNSVGRVLYAMPVRIWSSATGNVASFLTSFSFEMKDIKDYDPADGIIFFIAPEDTQIPAGSIGGGTLGVSDTKGAGHFVGVEFDTYSNSEYNDPPTDHVGIDVNSVDSVKTVPWNSVSGAVVKVTVIYDSSTKTLSVAVTNDNGDITTIAQVVDLKAKLPERVKFGFSASGSLGGRQIHLIRSWSFTSTLITTTRRSIDNNEKKIMNMASA
modifications: digoxigenin label

Assays:
Set-up in all cases: species or system Syrian hamsters (Mesocricetus auratus)
recombinant MSP (rMSP) = target: T1, recombinant MSP (rMSP) (Mesocricetus auratus, UniProt Q9QXU1); experiment: Fluorescence ligand binding / competitive displacement of probe 1-AMA from rMSP; conditions: for binding / competitor activity with rMSP in fluorescent-probe assay (in words): probe 1-AMA
T1 sequence (Q9QXU1 16-172): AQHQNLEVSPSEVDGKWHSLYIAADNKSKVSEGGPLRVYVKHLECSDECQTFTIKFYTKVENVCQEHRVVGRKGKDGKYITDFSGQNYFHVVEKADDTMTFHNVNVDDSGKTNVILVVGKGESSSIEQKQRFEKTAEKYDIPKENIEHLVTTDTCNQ
Summary of the method: (§1)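 rMSP was expressed in E. coli BL21(DE3) with 1 mM IPTG and purified by Ni-NTA and Sephadex G-75. Assays used 2 µM protein in 20 mM Tris-HCl pH 7.4 at 25 °C, excitation 295 nm, emission read at 485 nm. For Kd, 1-AMA (1 mM methanol stock) was titrated and fitted against free probe, assuming 1:1 binding and fully active protein. Competitors (0.25–40 µM) displaced 2 µM probe. IC50 was taken at half-maximal fluorescence; Ki = IC50/(1+[L]/Kd).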

recombinant FLP (rFLP) = target: T2, recombinant FLP (rFLP) (Mesocricetus auratus, UniProt Q99MG7); experiment: Fluorescence ligand binding / competitive displacement of probe 1-NPN from rFLP; conditions: for binding / competitor activity with rFLP in fluorescent-probe assay (in words): probe 1-NPN
T2 sequence (Q99MG7 17-172): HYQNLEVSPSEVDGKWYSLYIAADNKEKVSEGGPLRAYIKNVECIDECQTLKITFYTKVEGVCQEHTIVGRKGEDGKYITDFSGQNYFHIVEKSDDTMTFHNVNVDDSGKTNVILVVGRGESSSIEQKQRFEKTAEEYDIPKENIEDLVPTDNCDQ
Summary of the method: as §1, with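 “rFLP” for “rMSP”, “425” for “485”, “1-NPN” for “1-AMA”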

[1] = target: T3, nMSP (mixture of three natural MSP forms) (Mesocricetus auratus, UniProt Q9QXU1); experiment: IBMP binding detected by GC-MS of protein peak after gel-filtration; conditions: ~7.2 mM IBMP, ~200 µM protein, 25 °C 1 h, Sephadex-G-25, DCM extract
T3 sequence (Q9QXU1 16-172): T1 sequence (Q9QXU1 16-172)
Summary of the method: (§2)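 The protein–IBMP mix was incubated on a rotary shaker, with chymotrypsin as negative control. After G-25 elution, fractions of the first OD280 peak were mixed with dichloromethane, vortexed and held overnight at −20 °C. The lower organic phase was analyzed by GC-MS: 2 µl splitless, helium 1 ml/min, oven 50→300 °C stepwise, 70 eV ionization, total ion current mode.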

rMSP = target: T4, rMSP (Mesocricetus auratus, UniProt Q9QXU1); experiment: as above; conditions: ~7.2 mM IBMP, ~200 µM protein, 25 °C 1 h, Sephadex-G-25, DCM extract
T4 sequence (Q9QXU1 16-172): T1 sequence (Q9QXU1 16-172)
Summary of the method: as §2

rFLP = target: T5, rFLP (Mesocricetus auratus, UniProt Q99MG7); experiment: as above; conditions: ~7.2 mM IBMP, ~200 µM protein, 25 °C 1 h, Sephadex-G-25, DCM extract
T5 sequence (Q99MG7 17-172): T2 sequence (Q99MG7 17-172)
Summary of the method: as §2

24 kDa MSP = target: T6, 24 kDa MSP (Mesocricetus auratus, UniProt Q9QXU1); experiment: Lectin binding
T6 sequence (Q9QXU1 16-172): T1 sequence (Q9QXU1 16-172)
Summary of the method: (§3)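 Natural MSP, a mixture of three forms purified from adult male submandibular gland, was tested with a digoxigenin-labelled lectin kit (GNA, SNA, MAA, DSA, PNA). It was also passed through Con A, WGA and jacalin affinity columns. Unbound fractions and fractions eluted with lectin-specific sugars were checked for MSP forms by SDS-PAGE.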

30 kDa MSP = target: T7, 30 kDa MSP (Mesocricetus auratus, UniProt Q9QXU1); experiment: Lectin binding
T7 sequence (Q9QXU1 16-172): T1 sequence (Q9QXU1 16-172)
Summary of the method: as §3

Molecule | binding / competitor activity with rMSP in fluorescent-probe assay (in words) (recombinant MSP (rMSP)) | binding / competitor activity with rFLP in fluorescent-probe assay (in words) (recombinant FLP (rFLP)) | further results
Nc1cccc2cc3ccccc3cc12 [1-AMA, 1-aminoanthracene] | strong affinity |  | Kd (recombinant MSP (rMSP)): ~1860 nM
c1ccc(Nc2cccc3ccccc23)cc1 [1-NPN, N-phenyl-1-naphthylamine] |  | strong affinity | Kd (recombinant FLP (rFLP)): ~1380 nM
C=CC(O)CCCCC (centres unmarked) [1-octen-3-ol] | no competitor activity | no competitor activity | 
O=C(O)c1cccc(O)c1O [2,3-dihydroxybenzoic acid] | no competitor activity | no competitor activity | 
O=C(O)c1cc(O)ccc1O [2,5-dihrodoxy benzoic acid] | no competitor activity | no competitor activity | 
C[C@]12CC[C@@H]3c4ccc(O)cc4CC[C@H]3[C@@H]1CC[C@@H]2O [17β-estradiol] | extremely weak competitors | extremely weak competitors | 
COc1nccnc1CC(C)C [IBMP, 2-isobutyl-3-methoxypyrazine] | high affinity | high affinity | IBMP found by GC-MS in protein peak fraction (binding to nMSP) [1]: specific binding; also recorded: retain and specifically carry (i.e. bind) detectable levels; IBMP found by GC-MS in protein peak fraction (binding to rMSP) (rMSP): specific binding; also recorded: retain and specifically carry (i.e. bind) detectable levels; IBMP found by GC-MS in protein peak fraction (binding to rFLP) (rFLP): specific binding; also recorded: retain and specifically carry (i.e. bind) detectable levels
CC(=O)N(O)CCCCCNC(=O)CCC(=O)N(O)CCCCCNC(=O)CCC(=O)N(O)CCCCCN [deferoxamine] | no competitor activity | no competitor activity | 
CCCCCCCCCCCCCCCCO [hexadecanol] | no competitor activity | no competitor activity | 
CCCCCCCCCCCCCC(=O)O [myristic] | no competitor activity | no competitor activity | 
CCCCCCCC/C=C\CCCCCCCC(=O)O [oleic] | no competitor activity | no competitor activity | 
CCCCCCCCCCCCCCCC(=O)O [palmitic] | no competitor activity | no competitor activity | 
CC(=O)[C@H]1CC[C@H]2[C@@H]3CCC4=CC(=O)CC[C@]4(C)[C@H]3CC[C@]12C [progesterone] | extremely weak competitors | extremely weak competitors | 
CCCCCCCCCCCCCCCCCC(=O)O [stearic] | no competitor activity | no competitor activity | 
C[C@]12CC[C@H]3[C@@H](CCC4=CC(=O)CC[C@@]43C)[C@@H]1CC[C@@H]2O [testosterone] | extremely weak competitors | extremely weak competitors | 
B1 |  |  | Binding of lectin to 24 kDa MSP (in words) (24 kDa MSP): lack of binding; Binding of lectin to 30 kDa MSP (in words) (30 kDa MSP): lack of binding

Source: article PMC12339990 (Scientific Reports, 2025)
